Assay outcomes (PubChem)
Hits are enriched below; roughly 1.1% of the tested compounds scored in any of these assays.
proCasp7 act = counter-screen for procaspase-3 activators: activators of human procaspase-7; P55210; recombinant procaspase-7, Ac-DEVD-pNA absorbance 405 nm; D23A/D198A/D206A triple mutant, cannot self-cleave; scale: DMSO 0, 5 µM enzyme 100; activation, % at 8.5 µM; hit rate 0.093% among 330,000; AID 463210;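 active = percent activation above the screen-wide mean plus 3 SD, cut at about 25% in these data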
Target sequence (P55210 whole entry D23A/D198A/D206A): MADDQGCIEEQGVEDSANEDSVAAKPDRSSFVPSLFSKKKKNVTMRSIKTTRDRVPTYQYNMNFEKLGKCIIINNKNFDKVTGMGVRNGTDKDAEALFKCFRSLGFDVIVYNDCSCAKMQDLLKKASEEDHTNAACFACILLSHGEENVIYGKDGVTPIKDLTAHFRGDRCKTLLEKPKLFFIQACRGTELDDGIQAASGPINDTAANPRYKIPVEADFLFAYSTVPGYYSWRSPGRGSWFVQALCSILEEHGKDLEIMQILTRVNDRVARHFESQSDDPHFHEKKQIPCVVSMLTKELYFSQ
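Material: Procaspase-7 triple mutant (PC-7 D3A) | Quantity: 2 µM procaspase-7 mutant as dispensed | Reagent: DEVD-pNA substrate | Times: 1 h preincubation, 2 h reaction | Technique: 405 nm absorbance of p-nitroaniline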
LYPLA2 counter = blocks human lysophospholipase 2, a PME1 counter-screen; O95372; recombinant LYPLA2, FP-Rh probe fluorescence polarization; inhibition, % at 5.9 µM; hit rate 0.38% among 320,000;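 active = inhibition above the screen-wide mean plus 3 SD, limit set per campaign, cut at about 26% in these data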
LYPLA1 inh = counter-screen for PME1 inhibitors: inhibitors of human LYPLA1. hit rate 0.16% among 320,000. O75608. inhibition, % at 5.9 µM. recombinant LYPLA1, FP-Rh probe fluorescence polarization;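 active = inhibition above the mean of all tested compounds plus 3 SD, set per campaign, cut at about 14% in these data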;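 also: inhibitors block serine hydrolase probe labeling of LYPLA1 so polarization falls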
PREPL inh = inhibits the human prolyl oligopeptidase-like enzyme. recombinant PREPL, fluorescence polarization activity-based probe. inhibition, % at 5.96 µM. hit rate 0.68% among 320,000. AID 2751; in the data active = inhibition above about 43%
procasp3 activ = activators of human procaspase-3; P42574; recombinant procaspase-3 D3A, Ac-DEVD-pNA absorbance 405 nm; activation, % at 8.5 µM; hit rate 0.11% among 330,000;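 active = activation above the mean of all tested compounds plus 3 SD, cut at about 21% in these data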
Target sequence (P42574 whole entry D9A/D28A/D175A): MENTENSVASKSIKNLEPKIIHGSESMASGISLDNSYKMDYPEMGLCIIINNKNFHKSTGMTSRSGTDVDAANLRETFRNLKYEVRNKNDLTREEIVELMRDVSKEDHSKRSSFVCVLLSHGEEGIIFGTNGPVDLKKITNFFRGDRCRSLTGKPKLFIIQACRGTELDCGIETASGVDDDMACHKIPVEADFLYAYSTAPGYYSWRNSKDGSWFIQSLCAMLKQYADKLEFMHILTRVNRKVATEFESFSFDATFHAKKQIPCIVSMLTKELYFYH
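Test system: Procaspase-3 D3A mutant; medium: Zinc-free HEPES/NaCl buffer with 0.01% Triton X-100 at pH 7.4; reagent: DEVD-pNA substrate; doses: one concentration, 8.5 µM nominal, 0.8% DMSO; times: 1 h preincubation plus 2 h reaction at 25 °C; signal: Epi-absorbance at 405 nm of released p-nitroaniline, 0 and 120 min; replicates: singlicate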
LYPLA1 conf = counter-screen for PME1 inhibitors: confirmation of human LYPLA1 inhibitors; recombinant LYPLA1, FP-Rh probe fluorescence polarization; inhibition, % at 5.9 µM; shares compounds with LYPLA1 inh; hit rate 69% among 480;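 active = mean inhibition across replicates above the hit cutoff set in the primary screen, cut at about 15% in these data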;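 also: loss of FP-Rh probe labeling of LYPLA1 seen as lower polarization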
LYPLA2 confirm = counter-screen for PME1 inhibitors: confirmation of human LYPLA2 inhibitors; hit rate 72% among 1,100; recombinant LYPLA2, FP-Rh probe fluorescence polarization; inhibition, % at 5.9 µM; shares compounds with LYPLA2 counter;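 active = mean inhibition across replicates above the hit cutoff set in the primary screen, cut at about 26% in these data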;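 also: blocked labeling of the enzyme by serine hydrolase FP-Rh probe lowers polarization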
Numbers stand for hits.

Results for O=C(CSCc1ccccc1Br)Nc1ccccc1 ?
proCasp7 act: inactive; LYPLA2 counter: 37.1; LYPLA1 inh: 16.4; PREPL inh: inactive; procasp3 activ: inactive; LYPLA1 conf: 31.8; LYPLA2 confirm: 47.2

What do the screens show for `COCCn1c(N)c(C(=O)NCC2CCCO2)c2nc3ccccc3nc21` (stereo not drawn)?
proCasp7 act: inactive; LYPLA2 counter: 70.5; LYPLA1 inh: 70.1; PREPL inh: inactive; procasp3 activ: inactive; LYPLA1 conf: inactive; LYPLA2 confirm: inactive

How did Nc1ccc(Sc2cnn(-c3ccccc3)c(=O)c2Cl)cc1 do in these assays?
proCasp7 act: inactive; LYPLA2 counter: inactive; LYPLA1 inh: inactive; PREPL inh: inactive; procasp3 activ: inactive

Results for O=C(CSc1nnc2c(n1)[nH]c1ccc(F)cc12)NC1CC1 ?
proCasp7 act: inactive; LYPLA2 counter: inactive; LYPLA1 inh: inactive; PREPL inh: inactive; procasp3 activ: inactive

How did COc1cc(CCC(=O)Nc2nccs2)cc(OC)c1OC do in these assays?
proCasp7 act: inactive; LYPLA2 counter: inactive; LYPLA1 inh: inactive; PREPL inh: inactive; procasp3 activ: inactive

How did COc1ccc(N2CCN(C(=O)CNC(=O)c3cn(-c4ccccc4OC)c(=O)c4ccccc34)CC2)cc1 do in these assays?
proCasp7 act: inactive; LYPLA2 counter: 76.3; LYPLA1 inh: 15.4; PREPL inh: inactive; procasp3 activ: inactive; LYPLA1 conf: 25.7; LYPLA2 confirm: 81.0

How did C=CCN=C1S/C(=C\N(C)C)C(=O)N1S(=O)(=O)c1ccc(C)cc1 do in these assays?
proCasp7 act: inactive; PREPL inh: inactive; procasp3 activ: inactive

What do the screens show for `COc1ccc(-n2nc(C(=O)NCC(=O)N3CCN(Cc4ccc5c(c4)OCO5)CC3)c3ccccc3c2=O)cc1OC`?
proCasp7 act: inactive; LYPLA2 counter: 73.9; LYPLA1 inh: 50.3; PREPL inh: inactive; procasp3 activ: inactive; LYPLA1 conf: 63.4; LYPLA2 confirm: 82.0

Results for OC(CN1CCN(c2cccc(C(F)(F)F)c2)CC1)c1c[nH]c2ccccc12 (stereo not drawn) ?
proCasp7 act: inactive; LYPLA2 counter: 56.6; LYPLA1 inh: 22.6; PREPL inh: inactive; procasp3 activ: inactive; LYPLA1 conf: 29.7; LYPLA2 confirm: 48.9

How did O=C(NCCCc1ccccc1)C1CCN(c2nnc(-n3cccc3)s2)CC1 do in these assays?
proCasp7 act: inactive; LYPLA2 counter: inactive; LYPLA1 inh: inactive; PREPL inh: inactive; procasp3 activ: inactive

Results for COCCN(C(=O)CCSc1ccc(F)cc1)c1c(N)n(Cc2ccccc2)c(=O)[nH]c1=O ?
proCasp7 act: inactive; LYPLA2 counter: inactive; LYPLA1 inh: inactive; PREPL inh: inactive; procasp3 activ: inactive

What do the screens show for `COc1cc([C@H]2Oc3cc([C@H]4Oc5cc(O)cc(O)c5C(=O)[C@@H]4O)ccc3O[C@@H]2CO)ccc1O`?
proCasp7 act: inactive; LYPLA2 counter: 70.2; LYPLA1 inh: 20.8; PREPL inh: inactive; procasp3 activ: inactive; LYPLA1 conf: 37.0; LYPLA2 confirm: 74.5

What do the screens show for `O=C1C(CSCc2ccccc2)NC(=S)N1c1ccccc1` (stereo not drawn)?
proCasp7 act: inactive; LYPLA2 counter: 50.3; LYPLA1 inh: 28.5; PREPL inh: inactive; procasp3 activ: inactive; LYPLA1 conf: inactive; LYPLA2 confirm: inactive

How did CCCn1c(NC(=O)CN2C(=O)NC3(CCCC3)C2=O)nc2ccccc21 do in these assays?
proCasp7 act: inactive; LYPLA2 counter: inactive; LYPLA1 inh: inactive; PREPL inh: inactive; procasp3 activ: inactive

Results for Cc1c(CCOC(=O)c2ccc(Cl)cc2Cl)sc[n+]1CC(=O)c1ccccc1 ?
proCasp7 act: inactive; PREPL inh: inactive; procasp3 activ: inactive

How did O=C(O)c1ccc2c(c1)C(=O)N(CCCCCCCN1C(=O)c3ccc(C(=O)O)cc3C1=O)C2=O do in these assays?
proCasp7 act: inactive; LYPLA2 counter: 47.2; LYPLA1 inh: 68.8; PREPL inh: inactive; procasp3 activ: inactive; LYPLA1 conf: 73.4; LYPLA2 confirm: 47.6

Results for CCOC(=O)CSc1nnc(CSc2nc3sc4c(c3c(=O)[nH]2)CCCC4)n1-c1ccccc1 ?
proCasp7 act: inactive; LYPLA2 counter: 77.5; LYPLA1 inh: 15.8; PREPL inh: inactive; procasp3 activ: inactive; LYPLA1 conf: 15.4; LYPLA2 confirm: 80.0

How did Cc1ccc(C)c(OCC(=O)Nc2cccc(S(=O)(=O)NC3=NCCCCC3)c2)c1 do in these assays?
proCasp7 act: inactive; LYPLA2 counter: inactive; LYPLA1 inh: inactive; PREPL inh: inactive; procasp3 activ: inactive

How did CCN(CC)CCCNC(=O)CCn1nc(-c2ccccc2)ccc1=O do in these assays?
proCasp7 act: inactive; LYPLA2 counter: inactive; LYPLA1 inh: inactive; PREPL inh: inactive; procasp3 activ: inactive

What do the screens show for `COc1ccc(-n2nc(C(=O)NCC(=O)N3CCN(Cc4ccccc4)CC3)c3ccccc3c2=O)cc1`?
proCasp7 act: inactive; LYPLA2 counter: 68.7; LYPLA1 inh: 42.5; PREPL inh: inactive; procasp3 activ: inactive; LYPLA1 conf: 46.7; LYPLA2 confirm: 66.8

What do the screens show for `Cc1c2cc(O)c(=O)cc-2oc2cc(O)c(O)cc12`?
proCasp7 act: inactive; LYPLA2 counter: 108.3; LYPLA1 inh: 94.6; PREPL inh: 59.6; procasp3 activ: inactive; LYPLA1 conf: 94.0; LYPLA2 confirm: 102.0

How did Cc1c(Br)c([N+](=O)[O-])nn1CC(=O)Nc1ccc(Cc2ccncc2)cc1 do in these assays?
proCasp7 act: inactive; LYPLA2 counter: 59.0; LYPLA1 inh: 23.4; PREPL inh: inactive; procasp3 activ: inactive; LYPLA1 conf: 34.6; LYPLA2 confirm: 66.7

Results for CC(C)=C1SC(N2CCOCC2)=NC1=O ?
proCasp7 act: inactive; LYPLA2 counter: inactive; LYPLA1 inh: inactive; PREPL inh: inactive; procasp3 activ: inactive

What do the screens show for `COc1ccc(-c2noc(CN3CCN(c4ccccc4)CC3)n2)cc1`?
proCasp7 act: inactive; LYPLA2 counter: inactive; LYPLA1 inh: inactive; PREPL inh: inactive; procasp3 activ: inactive

How did O=C(COc1ccc(Br)cc1)Nc1ccc(Cc2ccncc2)cc1 do in these assays?
proCasp7 act: inactive; LYPLA2 counter: 29.6; LYPLA1 inh: 23.1; PREPL inh: inactive; procasp3 activ: inactive; LYPLA1 conf: 25.2; LYPLA2 confirm: inactive

How did Cn1c(/C=N/Nc2nc3ccccc3[nH]2)nc2ccccc21 do in these assays?
proCasp7 act: inactive; LYPLA2 counter: inactive; LYPLA1 inh: inactive; PREPL inh: inactive; procasp3 activ: inactive
